In ChEMBL document CHEMBL1122482, “Optical resolution, absolute configuration, and activity of the enantiomers of proxyphylline” (J Med Chem, 1983):

Columns and labels:
[1] = Inhibition of human lung high-affinity cAMP phosphodiesterases (0.5-2 uM/L)
Outline: (§1)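 Enzyme source was lung cytosol from homogenized unaffected tissue of a patient undergoing total pulmectomy for pulmonary carcinoma. Phosphodiesterase activity was measured essentially by the Thompson and Appleman method. Substrates were cAMP or cGMP at 0.5–2 μmol/L for the high-affinity form and 10–50 μmol/L for the low-affinity form. Inhibitor was added at 0.25–1.0 mmol/L. K_I came from Dixon plots of initial rates.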

[2] = biological target: cGMP-specific 3',5'-cyclic phosphodiesterase (Homo sapiens, UniProt O76074); test: Inhibition of human lung high-affinity cGMP phosphodiesterases (0.5-2 uM/L); outline: as §1
[3] = biological target: cGMP-dependent 3',5'-cyclic phosphodiesterase (Homo sapiens, UniProt O00408); test: Inhibition of human lung low-affinity cGMP phosphodiesterases (10-50 uM/L); outline: as §1
Chain of cGMP-dependent 3',5'-cyclic phosphodiesterase (O00408 whole entry): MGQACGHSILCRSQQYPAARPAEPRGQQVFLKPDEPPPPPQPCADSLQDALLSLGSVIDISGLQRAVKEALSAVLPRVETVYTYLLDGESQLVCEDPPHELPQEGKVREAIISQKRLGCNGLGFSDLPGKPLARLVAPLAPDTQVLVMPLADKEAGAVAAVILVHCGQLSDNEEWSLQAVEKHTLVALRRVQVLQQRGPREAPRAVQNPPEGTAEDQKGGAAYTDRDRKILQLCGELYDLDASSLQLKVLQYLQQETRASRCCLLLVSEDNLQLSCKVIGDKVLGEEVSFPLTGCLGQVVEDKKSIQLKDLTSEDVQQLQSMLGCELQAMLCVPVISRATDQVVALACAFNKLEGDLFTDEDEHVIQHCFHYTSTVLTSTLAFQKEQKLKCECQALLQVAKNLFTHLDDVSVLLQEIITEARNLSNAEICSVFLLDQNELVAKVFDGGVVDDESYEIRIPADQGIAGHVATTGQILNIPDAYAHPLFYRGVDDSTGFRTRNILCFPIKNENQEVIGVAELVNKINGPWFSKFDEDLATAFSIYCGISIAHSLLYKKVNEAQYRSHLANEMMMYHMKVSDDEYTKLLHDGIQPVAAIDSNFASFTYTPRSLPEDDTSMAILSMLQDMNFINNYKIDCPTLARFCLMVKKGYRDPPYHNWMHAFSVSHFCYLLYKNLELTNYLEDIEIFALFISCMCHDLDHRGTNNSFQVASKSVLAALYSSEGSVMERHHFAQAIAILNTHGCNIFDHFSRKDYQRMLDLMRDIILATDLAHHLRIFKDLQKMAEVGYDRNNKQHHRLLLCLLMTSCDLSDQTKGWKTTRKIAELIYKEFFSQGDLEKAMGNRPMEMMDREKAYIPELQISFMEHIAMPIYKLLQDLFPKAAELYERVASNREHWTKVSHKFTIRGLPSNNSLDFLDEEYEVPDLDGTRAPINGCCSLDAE

Structure (SMILES): CC(O)Cn1cnc2c1c(=O)n(C)c(=O)n2C (centres undefined) [PROXYPHYLLINE]
- Ki [1]: 500 µM
- Ki [2]: 600 µM
- Ki [3]: 600 µM

Structure (SMILES): C[C@H](O)Cn1cnc2c1c(=O)n(C)c(=O)n2C [(S)-PROXYPHYLLINE]
- Ki [1]: 400 µM
- Ki [2]: 600 µM
- Ki [3]: 700 µM

Structure (SMILES): C[C@@H](O)Cn1cnc2c1c(=O)n(C)c(=O)n2C [(R)-PROXYPHYLLINE]
- Ki [1]: 500 µM
- Ki [2]: 600 µM
- Ki [3]: 600 µM
